Experimental data reported in the EternaBench riboswitch data.

System: MS2 coat protein
Assay: apparent Kd, MS2 coat protein; higher = weaker binding; RNA-MaP array
How it was run: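 The designed RNAs, transcribed from sequenced DNA templates on an Illumina sequencing chip, were incubated with fluorescently labeled MS2 coat protein at room temperature. Protein ranged from 1.5 nM to 3 μM, with 0.8–1.5 h incubation at the lowest and 10–20 min at the highest concentrations, in Tris-HCl pH 7.5 buffer with KCl, MgCl2, BSA, DTT, tRNA and Tween20, with or without input ligand. The median of per-cluster binding-curve fits gives the apparent Kd, and designs measured on fewer than 10 clusters were excluded.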

[1] = designed as: ON switch for flavin mononucleotide, no ligand
[2] = ligand present: flavin mononucleotide, designed as: ON switch for flavin mononucleotide
[3] = designed as: OFF switch for theophylline, no ligand
[4] = ligand present: theophylline, designed as: OFF switch for theophylline
[5] = designed as: ON switch for tryptophan, no ligand
[6] = ligand present: tryptophan, designed as: ON switch for tryptophan
[7] = designed as: OFF switch for flavin mononucleotide, no ligand
[8] = ligand present: flavin mononucleotide, designed as: OFF switch for flavin mononucleotide

Sequence | apparent Kd [7] [nM] | apparent Kd [8] [nM] | also measured
CUGCUCUGUACUGAAGGAGAUACAUGAGGAUCACCCAUGUGCAGAAGGUGCUCAUUAAUAAUCGGCAAGGAUAUGCGGGCUUGA |  |  | apparent Kd [1]: 925 nM; apparent Kd [2]: 390 nM
UGAGAACAUGUCUUUAAGUUUACCUCUGAUACCAGAUUGAAAGGCAUCCCUUGGCAGCAGCAUACAUGAGGAUCACCCAUGUCCU |  |  | apparent Kd [3]: 111 nM; apparent Kd [4]: 138 nM
AAGAACAUGAGGAUCACCCAUGUGAUCGUUCGAGGACCGGUACGGCCGCCACUCGGACCUGUGUCCAGGCACGGGCCGACGCGAC |  |  | apparent Kd [5]: 77.8 nM; apparent Kd [6]: 38.2 nM
CCUCGGCCAUCAGGAUAUCAUUCUCCGAUGCGGAACAUGAGGAUCACCCAUGUUGGGUACCCGUGUGAGAAGGGAUGCGUACGG | 74.3 | 62.2 | 
CAAAUGUGCACUCGUGAUACAUGAGGAUCACCCAUGUCAACUAAGGAUAUCUGGAAGUCACAUCGAGAGAAGGUAGCGUACCCU | 10.5 | 9.44 | 
UGCCUCCAGCGAGGAUAUAUGUAGAGAUACACCAUAGAAGGCGCUGUAGUGGAACAUGAGGAUCACCCAUGUGACCUCGCCCGG | 13.2 | 17.6 | 
CGGCUCAUAAUGGAUACCAGUCCAGCAUAGAAACCUUGACACAUGAGGAUCACCCAUGUUGACCCUUGGCAGCCAUUGAUCAUAC |  |  | apparent Kd [3]: 22.4 nM; apparent Kd [4]: 133 nM
GCCUCGAACUCAGGAUAUCAGAGAGGUUGCCGCUGAGAAGGGAGACAUGAGGAUCACCCAUGUACAGUCAUGACCGUCGAGUUG |  |  | apparent Kd [1]: 65.8 nM; apparent Kd [2]: 84 nM
AUCACAACCAAGAAGGGUCAGAUAACUCGAGAGACAGGAUAUUGAACAACAUAGUCAACAUGAGGAUCACCCAUGUAAAAUAAA |  |  | apparent Kd [1]: 54 nM; apparent Kd [2]: 24.2 nM
GUACCUCCUCAGAAGGCGCGUAGAGCCGGCACAUGAGGAUCACCCAUGUCGAGGCGAAAUGCAGGCGAGGAUAUGAAGGGUUUC |  |  | apparent Kd [1]: 4.88 nM; apparent Kd [2]: 4.92 nM
UUUCAAGUAUCGGCCGCCACUCUAGUUGGUUGUUCAAUCCGAUUACAUGAGGAUCACCCAUGUCUGAGGACCGGGAUAAAGUAAU |  |  | apparent Kd [5]: 26.1 nM; apparent Kd [6]: 31.8 nM
AUAAAGGAAGGAUAUACAUGAGGAUCACCCAUGUUGAAAUACAGAAAAGGAGAAACAAGUAGAAGGACCGAUGU | 14.2 | 11.6 | 
GUGAUGCCUUACACAUGAGGAUCACCCAUGUGGUGUAAGCGUAGAAGGUGAAUAUAUUCCAUAGUCAAGGAUAUACGAACAAUC | 12.2 | 11.5 | 
UGUAGACAUGAGGAUCACCCAUGUGCAACUGCAACAGGAUAUAGGGAGCGAUAGGAACGCCUAGAAGGGUUGAUCU |  |  | apparent Kd [1]: 28.2 nM; apparent Kd [2]: 24.6 nM
GUCGGUGCAGGAUAUCGAGGCGCCAACAUGAGGAUCACCCAUGUGUGUGAUCGGGUGCACCGAGAAGGGCACUUGC | 110 | 345 | 
UACAUGAGGAUCACCCAUGUUUAUUGGUAGAACGGAUAAUGGGAGGAUAUGAACCGAUCAGAUCAUCAGAAGGCCCUUAAUGGG |  |  | apparent Kd [1]: 29 nM; apparent Kd [2]: 20 nM
AUCGGCGCACAGAAGGGACGAUCAAACUGCUGAUCACAUGAGGAUCACCCAUGUUGUUUGGAUAGUCAGGAUAUGUUGACCAUG | 17.6 | 16 | 
CAUGUGUAAGGAUAUGCGUCGAUAUCAACUAACUAUAUGAUGCAGAAGGUACAUGAGGAUCACCCAUGUGAACU | 30.3 | 118 | 
AACACACCAAAUGAUACCAGCUACAACAUGAUACAAAACCACAUGAGGAUCACCCAUGUAAGCCCUUGGCAGCAUACUACUGUAA |  |  | apparent Kd [3]: 18.1 nM; apparent Kd [4]: 42.5 nM
ACUUCAGAUACAGGAUAUAGCGUAACAUGAGGAUCACCCAUGUCUUGAUGCCUCUGUCGCGACGACUAGAAGGGUAAGCUUUGA | 91.6 | 86.7 | 
CGGCGCUUAGGAUAUUAGAGAUGCAACAUGAGGAUCACCCAUGUGAUGAGGGUUGGCAGCUAAGAAGGAAGCAUCC | 86 | 61.5 | 

Sequence | apparent Kd [7] [nM] | apparent Kd [8] [nM] | also measured
ACACCUCACGGAAUACAUGAGGAUCACCCAUGUUGGGAAGGAAGAAGGUUCCGUGUUGAUUGCUGAAAGGAUAUUCGUGACCCG | 190 | 153 | 
AAUAGAGAGCAGAAGGCCCUAGUUAUCGGCAUGGGAGGAUAUGCACCAGAUAAUAACAUGAGGAUCACCCAUGUUGAAUAAGAA |  |  | apparent Kd [1]: 19.4 nM; apparent Kd [2]: 6.46 nM
ACAAGGAGUCAAGGAUAUGAUAGAAGUUACACAUGAGGAUCACCCAUGUUUCUCCGGUGUCAGAAUCAGAAGGUGAGUAUGCAU | 85.2 | 74.7 | 
CGGUGACAUGAGGAUCACCCAUGUAAGGAUAUACCGGUUGAAGAUAAUAGCGACGGCGGAAGAAGGUACCUACA | 32 | 25.9 | 
GGGUUACUCUAUGAUACCAGUUCCAUGCCGAAACCUGUGUACAUGAGGAUCACCCAUGUGAACCCUUGGCAGCAUUAAUCAACUG |  |  | apparent Kd [3]: 97.5 nM; apparent Kd [4]: 258 nM
GUCGCAUGAGGAUAUACAUGAGGAUCACCCAUGUAUCUACGCAUGGGAAGACACCAAUGUAGAAGGCAUCUCAA | 64.2 | 21.5 | 
GAAAUACAUGAGGAUCACCCAUGUCAGGAUAUCGGUGAGAAAGAGCAUCUCUGCGGCCCGAGAAGGGACACAGG | 64.5 | 51.8 | 
AUGUCACAUGAGGAUCACCCAUGUAUGGAUACCAGUUUAGUGAAUAACCCUUGGCAGCCAAGGAUGCGACAGAAAUCCGGAAAAC |  |  | apparent Kd (designed as: ON switch for theophylline, no ligand): 21.3 nM; apparent Kd (ligand present: theophylline, designed as: ON switch for theophylline): 21.1 nM
UGUGGGUCCGAAGAUACCAGCCAGCACAGCAUGUGUUUAAACAUGAGGAUCACCCAUGUCGGCCCUUGGCAGCUUGGUUUGGACG |  |  | apparent Kd [3]: 15.5 nM; apparent Kd [4]: 12.1 nM
AACUGUAAUACAAGAACAUGAGGAUCACCCAUGUGUCGCGCAGAGGAUAUACUGGUUCGCUGUCCGUAGAAGGCUGAGCACAUG |  |  | apparent Kd [1]: 33.9 nM; apparent Kd [2]: 23.9 nM
AGGAGGCAUAAGAAGGGUACAUGUAUUGGGUGUACAGGAUAUUACAGGUGCCGCACAUGAGGAUCACCCAUGUUAUCAUUGUGC | 39 | 34 | 
UUCUUUGACGAGAAGGUCUCAACAUGAGGAUCACCCAUGUGAAUUAAUGGAACCAGGCCUGUUUAGAAGGAUAUCGCGGGAGUU | 10.9 | 13.8 | 
UCGACAUCAGGAUAUACGAUGGAGUAGUUACGAGUAUCACGACAUGAGGAUCACCCAUGUAGAAGGGAUCGUCC | 21.4 | 17.7 | 
UGAGAAGUAGGAUAUAAGUACACCUACAUGAGGAUCACCCAUGUACCUAACGUAGCCGAUUUAGAAGGACUGUCAA | 58.7 | 35.5 | 
AACGUACAUGAGGAUCACCCAUGUGAGGAUAUGCCUAAAGAGUUCUAAGCAUCCAAGGGCAGAAGGCACAUGAA | 99.1 | 140 | 
UCCCUACCGUCGGCCGCCACUGGGUCAUACAGUUCGUAACUACAUGAGGAUCACCCAUGUGCAGCCAGGACCGGGACGCGCCUUG |  |  | apparent Kd [5]: 177 nM; apparent Kd [6]: 106 nM
UCGAUGGUACCCGAUACCAGCAAUACAUCACAGACCUGAUACAUGAGGAUCACCCAUGUGUGCCCUUGGCAGCGGGUCCUGAAAA |  |  | apparent Kd [3]: 17.8 nM; apparent Kd [4]: 38.1 nM
GACAGAAGGUAGAAGGUGGUUCUCCUCACCCACUUUGAGGACAUGAGGAUCACCCAUGUCAAAACCAAGGAUAUACUACGUCGU |  |  | apparent Kd [1]: 89.8 nM; apparent Kd [2]: 18.2 nM
ACAGAACGAGGAUAUCCACUUUGAUACAUGAGGAUCACCCAUGUCCUGAAAGUGUUUCAGGGAGAAGGCGUACCUA | 18 |  | 
CAAGGGAAUACAGGAUAUUGCUGGAGUUGGGCGAGACAUGAGGAUCACCCAUGUUAUGCUAUAGUCAAGAAGGGUAUCUCGAGG | 18.5 | 13 | 
